Experimental data pooled from the literature.
Lines come from different studies, so protocols differ.

Structure (SMILES) | host | medium | route | dose | notes | endpoint | value
CCc1cc(C(=O)NC)c2nccc(N3CCc4c(cc(Cn5ccnc5)cc4-c4cn(C)nc4C(F)(F)F)C3=O)c2c1 | male Sprague-Dawley rat | plasma | intravenous | 3 mg/kg | – | MRT(0-inf) | 0.4 h
Cc1cn2nc(-c3cc(=O)n4cc(N5CCNC6(CC6)C5)ccc4n3)cc(C)c2n1 | rat | plasma | – | – | – | fraction unbound | 0.16
CC(C)n1cc(C#N)c2cc(-n3cc(C(=O)O)cn3)ccc21 | human | plasma | oral | 10 mg | single dose, fasted, healthy volunteers | Tmax | 2.8 h
C[C@@H](Nc1cc(F)cc(F)c1)c1cc(C(=O)N(C)C)cc2c(=O)cc(N3CCOCC3)oc12 | human | plasma | oral | 240 mg | patients | Tmax | 2 h
CCOC(=O)[C@@]12C[C@@H]1[C@@H](n1ccc3c(NC)nc(C#Cc4ccc(Cl)s4)nc31)[C@H](O)[C@@H]2O | male Sprague-Dawley rat | plasma | oral | 1 mg/kg | – | MRT | 2.34 h
O=C(Nc1cc(F)c(F)c(F)c1)c1ccc(F)c(S(=O)(=O)NCc2cccc(B(O)O)c2)c1 | male Sprague-Dawley rat | plasma | oral | 20 mg/kg | – | MRT(0-t) | 0.84 h
Fc1ccc(Nc2n[nH]c3cccnc23)cc1Cl | rat | brain homogenate | – | – | – | fraction unbound | 0.0045
C=CC(=O)N(C)CCOc1c(N)ncnc1-c1cc(F)cc(NC(=O)c2ccc(C3CC3)cc2F)c1C | human | blood | oral | 100 mg | single dose, healthy volunteers | Tmax | 1.03 h
CCc1nc2c(C)cc(N3CCN(CC(=O)N4CC(O)C4)CC3)cn2c1N(C)c1nc(-c2ccc(F)cc2)c(C#N)s1 | human | plasma | oral | 60 mg | fed, healthy volunteers | Tmax | 0.5 h
COc1ccc([C@@H]2CN(C(=O)[C@@H](O)CO)C[C@@]2(C)[C@@H](C)O)cc1OC1CN(c2ccc(C)cn2)C1 | human | plasma | oral | 10 mg | single dose, healthy volunteers | Tmax | 2 h
